Measured values published in ChEMBL document CHEMBL4665894, “Driving Potency with Rotationally Stable Atropisomers: Discovery of Pyridopyrimidinedione-Carbazole Inhibitors of BTK” (ACS Med Chem Lett, 2020).
Several values for one entry are separate records, joined by “and”; a condition that tells them apart may be missing. Equal values may be shown once.

Experiments:
[1] = target: T1, Tyrosine-protein kinase BTK (Homo sapiens, UniProt Q06187); assay: Inhibition of BTK in human Ramos B cells assessed as reduction in goat anti human IgM-stimulated calcium flux preincubated for 1 hr followed by goat anti human IgM addition and measured for 180 secs by FLIPR assay; assay type: cell-based
[2] = target: T1, Tyrosine-protein kinase BTK; assay: Inhibition of BTK in human whole blood assessed as reduction in goat anti human IgM/human IL4-stimulated CD69 cell surface expression on peripheral B cells incubated for 18 hrs by FACS analysis; assay type: tissue-based
[3] = Glutathione reactivity in human liver microsomes assessed as GSH-adduct formation at 10 uM incubated for 60 mins; assay type: ADME; details: 1 h
[4] = organism: Homo sapiens; assay: Selectivity ratio of IC50 for JAK2 (unknown origin) to IC50 for recombinant full-length His-tagged human BTK expressed in baculovirus expression system
[5] = Cmax in mouse at 10 mg/kg, PO; assay type: ADME, organism-based; design: route oral, dose 10 mg/kg; details: in vivo
[6] = AUC in mouse at 10 mg/kg, PO; assay type: ADME, organism-based; design: dose 10 mg/kg; details: in vivo
[7] = Stability of the compound in human whole blood assessed drug degradation at 0.5 uM incubated for 10 mins; assay type: ADME, tissue-based; details: read-out: Drug degradation
Method in brief: (§1)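 Test compound spiked into human whole blood at 0.5 µM and incubated; remaining parent tracked over time, with samples at 10 min and at 2 h.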

[8] = Stability of the compound in human whole blood assessed drug degradation at 0.5 uM incubated for 2 hrs; assay type: ADME, tissue-based; details: read-out: Drug degradation; method in brief: as §1
[9] = target: T1, Tyrosine-protein kinase BTK; assay: Inhibition of recombinant full-length His-tagged human BTK expressed in baculovirus expression system using fluoresceinated peptide as substrate incubated for 60 mins by fluorescence assay
[10] = system: B cell; assay: Antiproliferative activity against anti-IgM/IgG-induced human peripheral B cells; assay type: functional, cell-based
Method in brief: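 B cell receptor stimulation of human peripheral B cells with anti-IgM/IgG (proliferation read-out), of human whole blood with anti-IgM (CD69 surface expression), and of mouse whole blood with anti-IgM/IgG (CD69 surface expression). IC50 reported as the mean of at least three determinations; for line 9 a single determination is also reported.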

T1 sequence (Q06187 whole entry): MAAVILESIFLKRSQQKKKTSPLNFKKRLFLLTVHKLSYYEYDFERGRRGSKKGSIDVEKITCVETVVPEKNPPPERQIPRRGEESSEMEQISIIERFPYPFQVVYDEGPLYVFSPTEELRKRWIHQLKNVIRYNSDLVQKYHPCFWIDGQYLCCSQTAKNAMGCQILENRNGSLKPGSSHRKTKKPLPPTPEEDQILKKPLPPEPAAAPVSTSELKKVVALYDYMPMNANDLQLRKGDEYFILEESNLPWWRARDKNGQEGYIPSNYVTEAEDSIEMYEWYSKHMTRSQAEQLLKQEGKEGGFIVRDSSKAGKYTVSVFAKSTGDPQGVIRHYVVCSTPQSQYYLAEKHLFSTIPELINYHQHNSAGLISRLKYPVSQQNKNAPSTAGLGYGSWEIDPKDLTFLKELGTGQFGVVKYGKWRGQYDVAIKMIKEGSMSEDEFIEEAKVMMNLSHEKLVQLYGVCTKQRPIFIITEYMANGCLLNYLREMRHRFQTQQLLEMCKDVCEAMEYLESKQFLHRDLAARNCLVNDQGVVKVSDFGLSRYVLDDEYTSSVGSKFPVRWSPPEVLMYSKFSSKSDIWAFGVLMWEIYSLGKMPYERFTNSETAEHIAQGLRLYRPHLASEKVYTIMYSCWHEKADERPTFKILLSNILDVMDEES

SMILES: Cc1c(-c2ccc(C(N)=O)c3[nH]c4cc(C(C)(C)O)ccc4c23)cccc1-n1c(=O)cc2c(Cl)cccn2c1=O
- IC50 [1]: 12 nM and 18 nM and 13 nM
- IC50 [2]: 120 nM and 78 nM and 69 nM
- Stabilty [3]: Stable
- Ratio IC50 [4]: 1400 and 1100 and 2500
- Cmax [5]: 3500 nM
- AUC [6]: 23 µM·h

SMILES: Cc1c(-c2ccc(C(N)=O)c3[nH]c4cc(C(C)(C)O)ccc4c23)cccc1-n1c(=O)cc2cc(Cl)ccn2c1=O
- IC50 [1]: 3.1 nM
- IC50 [2]: 3000 nM
- Stabilty [3]: Unstable
- Ratio IC50 [4]: 1500
- metabolised at 10 min, 0.5 µM [7]: > 85%
- metabolised at 2 h, 0.5 µM [8]: 100%
- IC50 [9]: 0.49 nM

SMILES: Cc1c(-c2ccc(C(N)=O)c3[nH]c4cc(C(C)(C)O)ccc4c23)cccc1-n1cnc2ccccc2c1=O
- IC50 [10]: 8 nM
- AUC [6]: 80 µM·h

SMILES: Cc1c(-c2ccc(C(N)=O)c3[nH]c4cc(C(C)(C)O)ccc4c23)cccc1-n1c(=O)cc2c(F)cccn2c1=O
- IC50 [1]: 19 nM and 18 nM and 14 nM
- IC50 [2]: 75 nM and 91 nM and 79 nM
- Ratio IC50 [4]: 1100 and 500 and 870
- Cmax [5]: 5200 nM
- IC50 [9]: 0.86 nM
- AUC [6]: 28 µM·h

SMILES: COc1ccn2c(=O)n(-c3cccc(-c4ccc(C(N)=O)c5[nH]c6cc(C(C)(C)O)ccc6c45)c3C)c(=O)cc2c1
- IC50 [1]: 19 nM
- IC50 [2]: 140 nM
- Ratio IC50 [4]: 1600
- Cmax [5]: 1300 nM
- AUC [6]: 3.9 µM·h

SMILES: COc1cccn2c(=O)n(-c3cccc(-c4ccc(C(N)=O)c5[nH]c6cc(C(C)(C)O)ccc6c45)c3C)c(=O)cc12
- IC50 [1]: 19 nM
- IC50 [2]: 140 nM
- Ratio IC50 [4]: 1900
- Cmax [5]: 1300 nM
- AUC [6]: 4 µM·h
